Experimental data from ChEMBL document CHEMBL4152381, “Discovery of Benzoazepinequinoline (BAQ) Derivatives as Novel, Potent, Orally Bioavailable Respiratory Syncytial Virus Fusion Inhibitors” (J Med Chem, 2018).

Legend:
[1] = Cytotoxicity against human Hep2 cells assessed as decrease in cell viability after 5 days by CCK8 assay; type: cell-based; conditions: HEp-2 cells
In short: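 Uninfected HEp-2 cells, seeded at 6000 per well, were cultured 5 days with serially diluted compound alongside the CPE assay. Viability was read by CCK-8, and CC50 was the concentration cytotoxic to 50% of cells.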

[2] = Therapeutic index, ratio of CC50 for human Hep2 cells to EC50 for inhibition of RSV long fusion protein assessed as protection against virus induced cytopathic effect in infected human Hep2 cells; type: toxicity, cell-based; conditions: HEp-2 cells, read-out: Ratio CC50/EC50
In short: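 Index computed as CC50/EC50. CC50 came from uninfected HEp-2 cells and EC50 from 50% reduction of RSV Long CPE in HEp-2 cells (MOI 0.02). Both assays ran 5 days with serially diluted compound and a CCK-8 viability read-out.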

[3] = Intrinsic clearance in mouse liver microsomes; type: ADME, microsome; conditions: read-out: CLH
In short: (§1)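 Intrinsic clearance was measured in human, rat or mouse liver microsomes and reported as scaled clearance.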

[4] = Intrinsic clearance in human liver microsomes; type: ADME, microsome; conditions: read-out: CLH; in short: as §1
[5] = Intrinsic clearance in rat liver microsomes; type: ADME, microsome; conditions: read-out: CLH; in short: as §1
[6] = Half life in Wistar-Han rat at 2 mg/kg, iv by LC/MS/MS analysis; type: ADME, organism-based; conditions: in vivo
In short: (§2)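 Single-dose PK in male Wistar rats at 2 mg/kg iv and 10 mg/kg po. Plasma clearance, Vss, iv half-life, AUC and oral bioavailability were derived.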

[7] = Volume of distribution at steady state in Wistar-Han rat at 2 mg/kg, iv after 15 mins to 24 hrs by LC/MS/MS analysis; type: ADME, organism-based; conditions: in vivo, read-out: Vdss; in short: as §2
[8] = Clearance in Wistar-Han rat at 2 mg/kg, iv after 15 mins to 24 hrs by LC/MS/MS analysis; type: ADME, organism-based; conditions: in vivo; in short: as §2
[9] = Solubility of the compound by LYSA; type: physicochemical
In short: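 Solubility measured by lyophilization solubility assay (LYSA), reported in μg/mL.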

[10] = Oral bioavailability in Wistar-Han rat at 10 mg/kg after 15 mins to 24 hrs by LC/MS/MS analysis; type: ADME, organism-based; conditions: in vivo; in short: as §2
[11] = Fraction unbound in mouse plasma; type: ADME, cell-free
[12] = Effective permeability of the compound by PAMPA; type: ADME; conditions: read-out: Peff
In short: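 Parallel artificial membrane permeability assay, with permeability reported in 10−6 cm/s.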

[13] = AUC (0 to infinity) in Wistar-Han rat at 2 mg/kg, iv after 15 mins to 24 hrs by LC/MS/MS analysis; type: ADME, organism-based; design: dose 2 mg/kg, route intravenous, time infinity; conditions: in vivo
[14] = Fraction unbound in human plasma; type: ADME, cell-free
[15] = Drug metabolism in mouse liver microsomes assessed as oxidation; type: ADME, microsome
[16] = AUC (0 to infinity) in Wistar-Han rat at 10 mg/kg, po after 15 mins to 24 hrs by LC/MS/MS analysis; type: ADME, organism-based; design: dose 10 mg/kg, time infinity, route oral; conditions: in vivo
[17] = Drug metabolism in mouse liver microsomes assessed as dealkylation; type: ADME, microsome
[18] = Drug metabolism in rat liver microsomes assessed as dealkylation; type: ADME, microsome
[19] = Drug metabolism in rat liver microsomes assessed as oxidation; type: ADME, microsome

SMILES	CC50 at 120 h [1] [µM]	selectivity ratio [2]	also measured
NCCNc1cc(N2CCc3ccccc3C2)nc2ccccc12	15	7	–
Cc1ccc2nc(N3CCS(=O)(=O)c4ccccc4C3)cc(NCCCCCN)c2c1	21	778	–
NCCNc1cc(N2CCCc3ccccc3C2)nc2c(Cl)cccc12	25	23	–
Cc1ccc2nc(N3CCNc4ccccc4C3)cc(NCCN)c2c1	12	52	CLint scaled [3]: 19 mL/min/kg; CLint scaled [4]: 5 mL/min/kg; CLint scaled [5]: 43 mL/min/kg
Cc1ccc2nc(N3CCCc4cc(F)ccc4C3)cc(NCCN)c2c1	> 3.2	> 7	CLint scaled [3]: 31 mL/min/kg; CLint scaled [4]: 8 mL/min/kg; CLint scaled [5]: 33 mL/min/kg
NCCCNc1cc(N2CCc3ccccc3C2)nc2ccccc12	8.4	1	–
NCCNc1cc(N2CCCc3ccccc3C2)nc2ccc(F)cc12	8	5	–
Cc1ccc2nc(N3CCCc4ccc(F)cc4C3)cc(NCCN)c2c1	> 3.2	> 32	CLint scaled [3]: 24 mL/min/kg; CLint scaled [4]: 6 mL/min/kg; CLint scaled [5]: 160 mL/min/kg
Cc1ccc2nc(N3CCS(=O)(=O)c4ccccc4C3)cc(NCCCCN)c2c1	92	13100	–
NCCNc1cc(N2CCCc3ccccc3C2)nc2cccc(Cl)c12	23	3	–
Cc1ccc2nc(N3CCCc4ccccc4C3)cc(NCCN)c2c1	9.4	129	–
CS(=O)(=O)c1ccc2nc(N3CCCc4ccccc4C3)cc(NCCN)c2c1	13	2	–
NCC(O)CNc1cc(N2Cc3ccccc3C2)nc2ccccc12 (stereo unspecified)	2.9	–	–
Cc1ccc2nc(N3CCS(=O)(=O)c4ccccc4C3)cc(NCCCN)c2c1	21	21000	–
NCC(O)CNc1cc(N2CCCc3ccccc3C2)nc2ccccc12 (stereo unspecified)	21	95	–
Cc1ccc2nc(N3CC(=O)Nc4ccccc4C3)cc(NCCN)c2c1	55	177	CLint scaled [3]: 11 mL/min/kg; CLint scaled [5]: 21 mL/min/kg

SMILES	CC50 at 120 h [1] [µM]	selectivity ratio [2]	also measured
NCCNc1cc(N2CCS(=O)(=O)c3ccccc3C2)nc2ccccc12	94	8540	CLint scaled [5]: 3 mL/min/kg
NCCNc1cc(N2CCCc3ccccc3C2)nc2ccc(Cl)cc12	> 3.2	> 27	–
NCCNc1cc(N2CCOc3ccccc3C2)nc2ccccc12	> 10	> 43	CLint scaled [3]: 25 mL/min/kg; CLint scaled [4]: 14 mL/min/kg; CLint scaled [5]: 20 mL/min/kg
COc1ccc2nc(N3CCCc4ccccc4C3)cc(NCCN)c2c1	4.8	15	–
Cc1ccc2nc(N3CCC(F)(F)c4ccccc4C3)cc(NCCN)c2c1	6.6	106	–
NCCNc1cc(N2CCCc3ccccc3C2)nc2ccc(C(F)(F)F)cc12	6.7	6	–
OCC(O)CNc1cc(N2CCc3ccccc3C2)nc2ccccc12 (stereo unspecified)	66	3	–
CC(O)CNc1cc(N2CCc3ccccc3C2)nc2ccccc12 (stereo unspecified)	89	–	–
Cc1ccc2nc(N3CCS(=O)(=O)c4ccccc4C3)cc(NCCN)c2c1	66	16500	half-life [6]: 4.5 h; CLint scaled [3]: 1 mL/min/kg; Vd [7]: 17 L/kg; clearance [8]: 97 mL/min/kg; solubility [9]: > 466 µg/mL; bioavailability [10]: 0%; fraction unbound [11]: 0.08; Papp [12]: 0.12 ×10⁻⁶ cm/s; CLint scaled [4]: 5 mL/min/kg; CLint scaled [5]: 8 mL/min/kg; AUC(0-inf) [13]: 346 ng·h/mL; fraction unbound [14]: 0.078
NCCNc1cc(N2CCCc3ccccc3C2)nc2cc(Cl)ccc12	7.5	2	–
NCCNc1cc(N2CCCc3ccccc3C2)nc2ccccc12	23	115	half-life [6]: 12 h; Drug metabolism [15]: Metabolite_Detected; AUC(0-inf) [16]: 510 ng·h/mL; Drug metabolism [17]: Metabolite_Detected; Drug metabolism [18]: Metabolite_Detected; CLint scaled [3]: 19 mL/min/kg; Vd [7]: 73 to 106 L/kg; clearance [8]: 89 to 106 mL/min/kg; solubility [9]: > 460 µg/mL; bioavailability [10]: 32%; Papp [12]: 0.99 ×10⁻⁶ cm/s; CLint scaled [4]: 10 mL/min/kg; Drug metabolism [19]: Metabolite_Detected; CLint scaled [5]: 23 mL/min/kg; AUC(0-inf) [13]: 324 ng·h/mL
NCCCCNc1cc(N2CCc3ccccc3C2)nc2ccccc12	7.4	–	–
NCC(O)CNc1cc(N2CCc3ccccc3C2)nc2ccccc12 (stereo unspecified)	21	95	–
N=C(N)NCCNc1cc(N2CCc3ccccc3C2)nc2ccccc12	> 100	43	–
NC(=O)NCCNc1cc(N2CCc3ccccc3C2)nc2ccccc12	80	5	–
